Our source for the Kb, solubility and IC50 values is ChEMBL document CHEMBL1124058, “8-Aryl-and 8-cycloalkyl-1,3-dipropylxanthines: further potent and selective antagonists for A1-adenosine receptors” (J Med Chem, 1988).

The target in data set [1] is T1, Adenosine receptor A1 (Rattus norvegicus) (UniProt P25099).
T1 sequence (whole entry): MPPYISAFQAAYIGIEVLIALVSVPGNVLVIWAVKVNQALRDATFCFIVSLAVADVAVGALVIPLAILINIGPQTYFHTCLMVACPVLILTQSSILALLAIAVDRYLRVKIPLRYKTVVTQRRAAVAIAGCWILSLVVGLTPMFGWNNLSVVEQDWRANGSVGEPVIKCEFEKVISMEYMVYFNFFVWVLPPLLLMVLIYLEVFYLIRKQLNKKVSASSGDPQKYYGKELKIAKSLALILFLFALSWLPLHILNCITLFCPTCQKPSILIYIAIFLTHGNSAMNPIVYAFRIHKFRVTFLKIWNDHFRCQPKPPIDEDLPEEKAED
In words: Antagonistic activity on N6-([3H]-phenylisopropyl)adenosine binding to rat brain membrane (Adenosine A1 receptor). Type of data set: tissue-based.

Data set [2] concerns the target Adenosine A2 receptor (Homo sapiens, UniProt P29275+P29274). In words: Inhibition of 5'-(N-ethylcarbamoyl)adenosine-elicited stimulation of adenylate cyclase in human platelet membranes. Type of data set: cell membranes.
Data set [3] is described as follows: Solubility in water at PH 7.4 in the presence of Tris.HCl buffer. Type of data set: physicochemical. In short, it runs like this: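 Aqueous solubility measured in Tris-HCl buffer, pH 7.4.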
Data set [4] concerns the target Adenosine A2 receptor (Cavia porcellus). In words: Inhibition of stimulation of adenylate cyclase in guinea pig brain slices at A2 receptor (2-chloroadenosine-elicited accumulations of cyclic AMP).
Data set [5] addresses T1, Adenosine receptor A1 (Rattus norvegicus). In words: Antagonistic activity against N6-([3H]-phenylisopropyl)adenosine binding to rat brain membrane (Adenosine A1 receptor). The format is tissue-based. In short, it runs like this:
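Competition binding against 1 nM N6-([3H]phenylisopropyl)adenosine at A1 receptors in rat cerebral cortical membranes. A range of xanthine concentrations was tested in triplicate in at least two separate experiments. Values are means with 95% confidence limits.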

Consider `CCCn1c(=O)c2nc(-c3ccc(OCC(=O)NCCc4c[nH]cn4)cc3O)[nH]c2n(CCC)c1=O`, for which the Kb in data set [1] is 100 nM; in data set [2] it was 2400 nM.

As to `CCCn1c(=O)c2nc(CC3CCCCC3)[nH]c2n(CCC)c1=O`, the values for the Kb in data set [1] and in data set [2] were 39 nM and 2700 nM, respectively. On to `CCCn1c(=O)c2nc(-c3ccc(OCC(N)=O)cc3O)[nH]c2n(CCC)c1=O`, for which the Kb in data set [1] worked out at 6.5 nM; in data set [2], 1200 nM. Also, the solubility in data set [3] came out at 5600 µM.

In the case of `CCCn1c(=O)c2nc(-c3ccc(OCC(=O)O)cc3O)[nH]c2n(CCC)c1=O`, the Kb stood at 37 nM in data set [1] and 2000 nM in data set [2]. The solubility in data set [3] was 1100 µM. Compound `CCCn1c(=O)c2nc(C3CCCCC3)[nH]c2n(CCC)c1=O` registered a Kb in data set [2] of 190 nM. Also, in data set [3], the solubility was 74 µM.

Take `CCCn1c(=O)c2nc(-c3ccc(C(N)=O)cc3)[nH]c2n(CCC)c1=O`: the Kb in data set [1] was found to be 12 nM; in data set [2], 54 nM. This compound displayed an IC50 in data set [4] of 72 nM. As to `CCCn1c(=O)c2[nH]c(-c3ccc(C(N)=O)cc3)nc2n(CCC)c1=O`, the solubility in data set [3] turned out to be 5 µM. Compound `CCCn1c(=O)c2nc(-c3ccc(O)cc3)[nH]c2n(CCC)c1=O` had a Kb in data set [1] of 3.5 nM. As to `CCCn1c(=O)c2nc[nH]c2n(CCC)c1=O`, in data set [3], the solubility turned out to be 1600 µM. In data set [5], the Kb is 710 nM. On to `CCCn1c(=O)c2nc(-c3ccc(O)cc3O)[nH]c2n(CCC)c1=O`, for which the Kb in data set [1] was 2.5 nM.

With `CCCn1c(=O)c2nc(CC3CCCC3)[nH]c2n(CCC)c1=O`, the Kb in data set [2] came to 1900 nM; in data set [5], 16 nM. Consider `CCCn1c(=O)c2nc(-c3ccc(OCC(=O)NCCN(C)C)cc3O)[nH]c2n(CCC)c1=O`, for which the Kb came out at 8.4 nM in data set [1] and 77 nM in data set [2].

As to `CCCn1c(=O)c2[nH]c(-c3ccccc3)nc2n(CCC)c1=O`, the solubility in data set [3] came to 18 µM. Consider `CCCn1c(=O)c2[nH]c(C3CCCC3)nc2n(CCC)c1=O` [1,3-DIPROPYL-8-CYCLOPENTYLXANTHINE [DPCPX]], for which, in data set [3], the solubility is 31 µM.

For the compound `CCCn1c(=O)c2nc(-c3ccc(C(=O)NCC(=O)OC)cc3)[nH]c2n(CCC)c1=O`, the Kb stood at 38 nM in data set [1] and 240 nM in data set [2].

For `CCCn1c(=O)c2nc(C3CCNCC3)[nH]c2n(CCC)c1=O`, the figures for the Kb in data set [1] and in data set [2] were 620 nM and 6900 nM, respectively. Take `CCCn1c(=O)c2nc(-c3ccc(OCC(=O)NCCN)cc3O)[nH]c2n(CCC)c1=O`: the Kb was 2.4 nM in data set [1] and 140 nM in data set [2]. Moreover, the solubility in data set [3] came out at 710 µM. As to `CCCn1c(=O)c2nc(-c3ccc(OCC(=O)NCCc4ccc(O)cc4)cc3O)[nH]c2n(CCC)c1=O`, the Kb came to 16 nM in data set [1] and 4400 nM in data set [2].

In the case of `CCCn1c(=O)c2nc(-c3ccc(OC)cc3)[nH]c2n(CCC)c1=O`, the Kb in data set [1] stood at 3.7 nM. For the same compound, the solubility in data set [3] was 14 µM. In data set [1], `CCCn1c(=O)c2nc(-c3ccccc3)[nH]c2n(CCC)c1=O` returned a Kb of 10 nM. Regarding `CCCn1c(=O)c2[nH]c(-c3ccc(OC)cc3O)nc2n(CCC)c1=O`, the Kb in data set [1] came to 4.6 nM; in data set [2], 180 nM. The compound further displayed an IC50 in data set [4] of 980 nM. For the same compound, the solubility in data set [3] was 18 µM. On to `CCCn1c(=O)c2[nH]c(-c3ccc(O)cc3O)nc2n(CCC)c1=O`, for which, in data set [3], the solubility stood at 11 µM. With `CCCn1c(=O)c2nc(-c3ccc(OCC(=O)OCC)cc3O)[nH]c2n(CCC)c1=O`, the Kb in data set [1] was 31 nM; in data set [2], 3800 nM.

For the compound `CCCn1c(=O)c2nc(-c3ccc(C(=O)O)cc3)[nH]c2n(CCC)c1=O`, the Kb in data set [1] came to 200 nM. Also, the solubility in data set [3] was 180 µM. `CCCn1c(=O)c2nc(-c3cnccn3)[nH]c2n(CCC)c1=O`: the values for the Kb in data set [1] and in data set [2] were 600 nM and 3600 nM, respectively.

Usually solubility stands for the concentration that dissolves in the medium under given conditions. Broadly, the IC50 is the concentration at which inhibition is half-maximal.
